Usually Ki stands for the equilibrium dissociation constant of an inhibitor or competing ligand from its target. Low values mean tighter binding, high ones weaker binding.

The record followed here is ChEMBL document CHEMBL1154626, “Novel, potent, and selective quinoxaline-based 5-HT(3) receptor ligands. 1. Further structure-activity relationships and pharmacological characterization” (J Med Chem, 2009).

The source made the active and inactive calls. The rule behind the calls is not given here.

The subject of assay [1] is Rattus norvegicus. As to the kind of experiment: Agonist activity at 5HT3 receptor in Sprague-Dawley rat assessed as induction of bradycardia at 50 ug/kg, iv measured after 5 to 30 mins post-treatment by von Bezold-Jarisch reflex test. It counts as functional. In short, it runs like this: (§1)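 Urethane-anesthetized rats, compound given iv. Agonism was scored as the compound itself evoking the von Bezold-Jarisch reflex (bradycardia). Antagonism was tested by giving the compound iv 5, 15 or 30 min before phenylbiguanide (PBG) and scoring the reduction of PBG-evoked bradycardia. ED50 is the dose giving half of the maximal bradycardia evoked by the same compound.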

For assay [2], the system named is Rattus norvegicus. The assay is described as follows: Agonist activity at 5HT3 receptor in Sprague-Dawley rat assessed as induction of bradycardia at 100 ug/kg, iv measured after 5 to 30 mins post-treatment by von Bezold-Jarisch reflex test. It counts as functional. In short, it runs like this: as §1
In assay [3] the target is Muscarinic acetylcholine receptor. As to the kind of experiment: Displacement of [3H]QNB from muscarinic receptor in rat cortex.
For assay [4], the system named is Rattus norvegicus. The assay is described as follows: Agonist activity at 5HT3 receptor in Sprague-Dawley rat assessed as induction of bradycardia at 1 ug/kg, iv measured after 5 to 30 mins post-treatment by von Bezold-Jarisch reflex test. It counts as functional, organism-based. The procedure, abridged:
as §1

In assay [5] the test system is Rattus norvegicus. The assay is described as follows: Antagonist activity at 5HT3 receptor in iv dosed Sprague-Dawley rat assessed as inhibition of 1-phenylbiguanide-induced bradycardia administered 5 mins before 1-phenylbiguanide challenge measured after 5 to 30 mins post-treatment by von Bezold-Jarisch reflex test. It counts as functional. The procedure, abridged: as §1

Assay [6] relates to Rattus norvegicus. As to the kind of experiment: Antagonist activity at 5HT3 receptor in Sprague-Dawley rat assessed as inhibition of 1-phenylbiguanide-induced bradycardia at 100 ug/kg, iv administered 5 mins before 1-phenylbiguanide challenge measured after 5 to 30 mins post-treatment by von Bezold-Jarisch reflex test. It counts as functional. In short, it runs like this: as §1

Assay [7] concerns Rattus norvegicus. The assay is described as follows: Antagonist activity at 5HT3 receptor in Sprague-Dawley rat assessed as inhibition of 1-phenylbiguanide-induced bradycardia at 10 ug/kg, iv administered 5 mins before 1-phenylbiguanide challenge measured after 5 to 30 mins post-treatment by von Bezold-Jarisch reflex test. It counts as functional. In short, it runs like this: as §1

For assay [8], the system named is Rattus norvegicus. The assay is described as follows: Antagonist activity at 5HT3 receptor in Sprague-Dawley rat assessed as inhibition of 1-phenylbiguanide-induced bradycardia at 1 ug/kg, iv administered 5 mins before 1-phenylbiguanide challenge measured after 5 to 30 mins post-treatment by von Bezold-Jarisch reflex test. It counts as functional, organism-based. The procedure, abridged: as §1

Assay [9] deals with Rattus norvegicus. As to the kind of experiment: Agonist activity at 5HT3 receptor in Sprague-Dawley rat assessed as induction of bradycardia at 10 ug/kg, iv measured after 5 to 30 mins post-treatment by von Bezold-Jarisch reflex test. It counts as functional. In short, it runs like this:
as §1

In assay [10] the test system is Rattus norvegicus. The assay is described as follows: Antagonist activity at 5HT3 receptor in Sprague-Dawley rat assessed as inhibition of 1-phenylbiguanide-induced bradycardia at 50 ug/kg, iv administered 5 mins before 1-phenylbiguanide challenge measured after 5 to 30 mins post-treatment by von Bezold-Jarisch reflex test. It counts as functional. In short, it runs like this:
as §1

The target in assay [11] is T1, Adrenergic receptor alpha-1 (Rattus norvegicus, UniProt P15823+P23944+P43140).
T1 sequence (P15823 whole entry): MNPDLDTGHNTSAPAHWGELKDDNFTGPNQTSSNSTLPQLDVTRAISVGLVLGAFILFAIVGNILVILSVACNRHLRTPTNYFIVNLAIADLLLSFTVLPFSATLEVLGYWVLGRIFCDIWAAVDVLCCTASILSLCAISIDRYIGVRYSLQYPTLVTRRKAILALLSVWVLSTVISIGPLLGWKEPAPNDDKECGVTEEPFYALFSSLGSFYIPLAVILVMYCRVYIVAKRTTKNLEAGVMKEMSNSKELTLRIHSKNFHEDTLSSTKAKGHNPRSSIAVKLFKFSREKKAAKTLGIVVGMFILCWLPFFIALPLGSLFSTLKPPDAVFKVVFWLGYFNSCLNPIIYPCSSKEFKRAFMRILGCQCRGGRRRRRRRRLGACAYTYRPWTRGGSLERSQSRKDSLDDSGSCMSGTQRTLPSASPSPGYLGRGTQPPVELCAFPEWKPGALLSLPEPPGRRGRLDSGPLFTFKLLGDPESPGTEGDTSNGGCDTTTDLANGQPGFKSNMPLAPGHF
T1 sequence (P23944 whole entry): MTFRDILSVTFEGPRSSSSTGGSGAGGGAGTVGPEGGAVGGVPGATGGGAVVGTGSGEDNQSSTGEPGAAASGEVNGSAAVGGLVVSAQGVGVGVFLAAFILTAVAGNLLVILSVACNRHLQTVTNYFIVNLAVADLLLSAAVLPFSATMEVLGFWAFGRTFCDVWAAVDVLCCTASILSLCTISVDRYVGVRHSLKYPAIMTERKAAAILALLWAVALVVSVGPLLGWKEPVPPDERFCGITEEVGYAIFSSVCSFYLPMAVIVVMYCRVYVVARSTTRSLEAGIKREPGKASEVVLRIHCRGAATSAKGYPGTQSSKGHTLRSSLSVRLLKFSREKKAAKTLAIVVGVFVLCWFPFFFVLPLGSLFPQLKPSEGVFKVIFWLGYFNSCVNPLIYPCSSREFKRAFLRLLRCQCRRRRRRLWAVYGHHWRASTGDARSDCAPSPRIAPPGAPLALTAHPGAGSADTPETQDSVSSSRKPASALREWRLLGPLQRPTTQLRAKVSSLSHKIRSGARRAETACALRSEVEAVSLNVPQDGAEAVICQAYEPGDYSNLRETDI
T1 sequence (P43140 whole entry): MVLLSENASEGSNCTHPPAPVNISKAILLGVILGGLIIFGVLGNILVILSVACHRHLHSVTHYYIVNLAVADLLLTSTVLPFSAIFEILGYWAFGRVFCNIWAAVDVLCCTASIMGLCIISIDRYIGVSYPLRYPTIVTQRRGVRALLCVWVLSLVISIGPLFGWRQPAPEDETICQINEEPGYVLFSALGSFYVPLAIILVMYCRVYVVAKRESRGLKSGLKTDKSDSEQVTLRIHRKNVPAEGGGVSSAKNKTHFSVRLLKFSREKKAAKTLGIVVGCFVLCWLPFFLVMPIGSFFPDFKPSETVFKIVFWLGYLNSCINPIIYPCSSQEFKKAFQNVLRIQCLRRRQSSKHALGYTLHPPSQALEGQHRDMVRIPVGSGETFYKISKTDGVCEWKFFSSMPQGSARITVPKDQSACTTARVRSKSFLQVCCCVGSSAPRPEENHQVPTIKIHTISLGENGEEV
As to the kind of experiment: Displacement of [3H]prazosin from adrenergic alpha1 receptor in rat cortex. A general note: Displacement assays read how much labelled ligand stays bound in the presence of the test substance.

Take `Fc1ccc2c(c1)nc(N1CCN(Cc3c[nH]cn3)CC1)c1cccn12`: the outcome in assay [1], in [6], in assay [7], in [9] and in assay [10] was Active. Moreover, the Activity in assay [2] is given as 40%. Further, the inhibitory constant (Ki) in [3] and in [11] was above 10 µM throughout. Also, the result in assay [4] and in [8] was inactive. The ID50 in assay [5] was 0.01 mg/kg.
